From ChEMBL document CHEMBL1121834, “Aromatic retinoic acid analogues. Synthesis and pharmacological activity” (J Med Chem, 1981)

What was measured:
Assay type in all cases: functional
[1] = target: T1, Ornithine decarboxylase (Mus musculus) (UniProt P00860); experiment: Inhibition of tumor promoter (TPA) -induced mouse epidermal ornithine decarboxylase (ODC) activity at 17 nmol dose level
T1 sequence (whole entry): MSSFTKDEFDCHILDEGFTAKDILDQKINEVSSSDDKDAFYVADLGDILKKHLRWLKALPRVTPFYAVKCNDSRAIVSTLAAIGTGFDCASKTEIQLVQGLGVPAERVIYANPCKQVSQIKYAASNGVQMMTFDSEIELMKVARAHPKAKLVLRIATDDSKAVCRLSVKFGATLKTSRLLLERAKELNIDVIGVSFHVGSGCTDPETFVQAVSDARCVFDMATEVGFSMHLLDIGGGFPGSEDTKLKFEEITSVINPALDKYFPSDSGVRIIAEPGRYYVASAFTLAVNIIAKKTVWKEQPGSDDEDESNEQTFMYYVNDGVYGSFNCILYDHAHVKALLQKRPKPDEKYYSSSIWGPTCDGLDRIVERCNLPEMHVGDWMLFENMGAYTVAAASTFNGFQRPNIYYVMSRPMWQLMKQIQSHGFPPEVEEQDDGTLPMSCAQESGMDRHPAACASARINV
Method in brief: (§1)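 Retinoid applied topically to mouse skin 1 h before topical TPA (12-O-tetradecanoylphorbol 13-acetate) to induce epidermal ODC. Dorsal skin from each group of mice was pooled and ODC activity assayed in triplicate. Activity is expressed as % inhibition of TPA-induced ODC relative to TPA-only controls (mean ± SE over groups).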

[2] = target: T1, Ornithine decarboxylase (Mus musculus); experiment: Inhibition of tumor promoter (TPA) -induced mouse epidermal ornithine decarboxylase (ODC) activity at 170 nmol dose level; method in brief: as §1
[3] = target: T1, Ornithine decarboxylase (Mus musculus); experiment: Inhibition of tumor promoter (TPA) -induced mouse epidermal ornithine decarboxylase (ODC) activity at 1.7 nmol dose level; method in brief: as §1

Row | Structure (SMILES) | inhibition [1] [%] | inhibition [2] [%] | inhibition [3] [%]
1 | CC1=C(/C=C/C(C)=C/c2ccc(C(=O)O)cc2)C(C)(C)CCC1 | 77 | 87 | 62
2 | CC1=C(/C=C/C(C)=C\c2ccc(C(=O)O)cc2)C(C)(C)CCC1 | 43 | 64 | 33
3 | CC1=C(/C=C/C(C)=C\C=C\c2ccccc2O)C(C)(C)CCC1 | 0 | – | –
4 | CCOC(=O)c1ccc(/C=C(C)/C=C/C23OC2(C)CCCC3(C)C)cc1 (stereo unspecified) | 71 | – | –
5 | CC1=C(/C=C/C(C)=C/C=C/c2ccccc2O)C(C)(C)CCC1 | 25 | – | –
6 | CCOC(=O)c1ccc(/C=C(C)/C=C/C2=C(C)CCCC2(C)C)cc1C | 0 | – | –
7 | CC1=C(/C=C/C(C)=C/C=C/c2ccccc2C(=O)O)C(C)(C)CCC1 | 7 | – | –
